The list is not random: actives were taken first. Their share in the collection is about 3%.
Kir21 block: inhibitors of mouse Kir2.1 inward-rectifier potassium channel | HEK293-Kir2.1, FluxOR thallium flux fluorescence; active compounds read low | Inward rectifier potassium channel 2 (Mus musculus), P35561 | B-score at 10 µM | actives 0.85% (n = 310,000);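 active means fluorescence ratio B-score at or below minus 3 SD of library scores, with starting-brightness B-score within 2 SD, cut at about -4.2 in these data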;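 further: channel flux triggered by added potassium and thallium sulfate stimulus; B-score of peak minus minimum fluorescence over baseline after thallium stimulus; more negative B-score means stronger Kir2.1 block with less thallium influx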
TRPC4 agonist: activators of mouse TRPC4 channel, primary screen, Fluo4 calcium, HEK293 TRPC4beta/mu-opioid cells. Short transient receptor potential channel 4 (Mus musculus), Q9QUQ5. Fluo4 calcium fluorescence; active compounds read high. B-score at 10 µM. actives 0.49% (n = 310,000). AID 2237, 2010;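 active means B-score above 5 SD of library B-scores, and initial fluorescence ratio not above library mean plus 5 SD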;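 further: positive B-score marks a calcium rise read as TRPC4 activation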
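System – HEK293 cells stably co-expressing mouse TRPC4beta and mu-opioid receptor · Signal – Fluo4 calcium-sensitive dye fluorescence, kinetic, 1 Hz baseline · Benchmarks – buffer (low) and maximal DAMGO (high) · Read-out – B score of integrated fluorescence ratio per well · Incubation – dye loading 45 min room temperature, 110 s kinetic read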
TRPC4 potent: positive allosteric modulators of TRPC4, primary screen, cell-based, mouse TRPC4beta, HEK293 mu-opioid, Fluo-4 calcium; Short transient receptor potential channel 4 (Mus musculus), Q9QUQ5; DAMGO EC20, Fluo-4 Ca2+ flux; active compounds read high; B-score at 10 µM; actives 0.42% (n = 310,000);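 active means B-score of calcium response area above 5 SD of library B-scores, with initial fluorescence ratio within 5 SD of library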;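 further: B-score of integrated fluorescence ratio over time as area under calcium response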
TRPC4 block: inhibitors of mouse TRPC4 channel, primary screen, Fluo4 calcium, HEK293 TRPC4beta/mu-opioid cells | AID 2247, 2010 | actives 0.39% (n = 300,000) | B-score at 10 µM | DAMGO-evoked Fluo4 calcium flux; active compounds read low | Short transient receptor potential channel 4 (Mus musculus), Q9QUQ5;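 active means B-score over 3 SD under the library average, no early fluorescence shift, positive overall ratio signal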
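Assay system – HEK293 line stably carrying TRPC4beta and mu-opioid receptor · Doses – single dose · Detection – Fluo4 calcium-dye fluorescence, kinetic read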
TRPC6 inh: mouse TRPC6 channel inhibitors, primary screen, cell-based, HEK293, membrane potential dye; Short transient receptor potential channel 6 (Mus musculus), Q61143; ACh-evoked depolarization; active compounds read low; B-score at 10 µM; actives 1.1% (n = 310,000); AID 2553, 2010;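 active means B-score under library mean minus 3 SD, initial fluorescence not abnormally high, positive integrated signal ratio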;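 further: B-score derived from integrated fluorescence ratio over the kinetic read; more negative B-score means stronger inhibition of depolarization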
TRPC6 activator: mouse TRPC6 channel activators, primary screen, cell-based, HEK293, membrane potential dye. Short transient receptor potential channel 6 (Mus musculus), Q61143. HEK293-TRPC6 membrane potential dye fluorescence; active compounds read high. B-score at 10 µM. actives 0.13% (n = 310,000);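 active means B-score of the integrated fluorescence ratio above library mean plus 3 SD, and starting fluorescence ratio within library mean plus 5 SD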;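 further: higher score means more depolarization so channel activation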
Active calls of the source: *.

`COc1ccc(-c2noc3c2-c2nc(-c4cccc(C)c4)sc2CC3)cc1` gave Kir21 block 0.04, TRPC4 agonist inactive, TRPC4 potent inactive, TRPC4 block inactive, TRPC6 inh inactive and TRPC6 activator inactive.
COc1ccc(CNc2nc(-c3cccnc3)nn2C(=O)C(C)C)cc1 was read as Kir21 block 0.77, TRPC4 agonist inactive, TRPC4 potent inactive, TRPC4 block -5*, TRPC6 inh inactive and TRPC6 activator inactive.
Screening CCOc1ccc2c(c1)N(C(=O)CN1C(=O)CCC1=O)C(C)(C)C=C2C returned Kir21 block 0.1, TRPC4 agonist inactive, TRPC4 potent inactive, TRPC4 block inactive, TRPC6 inh inactive and TRPC6 activator inactive.
`COc1ccc(C(=O)Nc2ccc(CN3CCOCC3)cc2)cc1Br` gave Kir21 block -5.26*, TRPC4 agonist inactive, TRPC4 potent inactive, TRPC4 block inactive, TRPC6 inh inactive and TRPC6 activator inactive.
`CCOc1cc(CNC2CCCC2)ccc1OCc1ccccc1Cl` gave Kir21 block -4.44*, TRPC4 agonist inactive, TRPC4 potent inactive, TRPC4 block inactive, TRPC6 inh inactive and TRPC6 activator inactive.
Screening Fc1ccc(NC(=S)Nc2ccccc2N2CCOCC2)cc1Cl returned Kir21 block -7.36*, TRPC4 agonist inactive, TRPC4 potent inactive, TRPC4 block inactive, TRPC6 inh inactive and TRPC6 activator inactive.
CCc1ccc(C(=O)O)cc1 was read as Kir21 block 0.68, TRPC4 agonist inactive, TRPC4 potent inactive, TRPC4 block inactive, TRPC6 inh inactive and TRPC6 activator inactive.
Screening OCCC1CN(Cc2ccc3c(c2)CCO3)CCN1Cc1ccc(F)cc1 (stereo unspecified) returned Kir21 block -0.57, TRPC4 agonist inactive, TRPC4 potent inactive, TRPC4 block inactive, TRPC6 inh inactive and TRPC6 activator inactive.
For Cc1cc(C)c(N=C2SCC(=O)N2Cc2ccco2)c(C)c1 the results were Kir21 block -2.88, TRPC4 agonist inactive, TRPC4 potent inactive, TRPC4 block -5*, TRPC6 inh inactive and TRPC6 activator inactive.
CCn1c(N2CCN(S(=O)(=O)CC)CC2)nc2ccccc21 was read as Kir21 block -0.88, TRPC4 agonist 126*, TRPC4 potent inactive, TRPC4 block inactive, TRPC6 inh inactive and TRPC6 activator inactive.
`O=C(Nc1ccon1)c1csc2ccccc12` gave Kir21 block 0.97, TRPC4 agonist inactive, TRPC4 potent inactive, TRPC4 block -7*, TRPC6 inh inactive and TRPC6 activator inactive.
OC(CNCc1ccccc1F)COc1cccc2ccccc12 (stereo unspecified) was read as Kir21 block -6.86*, TRPC4 agonist inactive, TRPC4 potent inactive, TRPC4 block inactive, TRPC6 inh inactive and TRPC6 activator inactive.
`CCC(NC(=O)c1oc2ccccc2c1COC)c1ccc(OC)cc1` (stereo unspecified) gave Kir21 block -5.66*, TRPC4 agonist inactive, TRPC4 potent inactive, TRPC4 block inactive, TRPC6 inh inactive and TRPC6 activator inactive.
Screening Cc1ccc(C(=O)N/C(=C\c2ccco2)C(=O)NCCN2CCOCC2)cc1C returned Kir21 block 0.78, TRPC4 agonist inactive, TRPC4 potent inactive, TRPC4 block inactive, TRPC6 inh inactive and TRPC6 activator inactive.
`O=C(NC1CCCCC1)C(c1ccc(F)cc1)N(CCN1CCOCC1)C(=O)c1ccc(-c2ccccc2)[nH]1` (stereo unspecified) gave Kir21 block 1.63, TRPC4 agonist inactive, TRPC4 potent inactive, TRPC4 block inactive, TRPC6 inh inactive and TRPC6 activator inactive.

Assay outcomes: PubChem BioAssay, Johns Hopkins Ion Channel Center
